Activity calls are given as the source filed them. The rule behind the calls is not given here.
Legend:
Caulobacter vibrioides = experiment: Inhibition of Caulobacter crescentus PleD assessed as residual enzyme activity at 100 uM using 100 uM GTP substrate
Summary of the method: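 PleD residual DGC activity at 100 µM compound with 100 µM GTP substrate, measured by circular dichroism, or by reverse-phase HPLC of nucleotide content when compound CD spectra interfered.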

Pseudomonas aeruginosa [1] = experiment: Inhibition of Pseudomonas aeruginosa RocR assessed as residual enzyme activity at 100 uM using 30 uM c-di-GMP substrate
Summary of the method: (§1)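 RocR PDE activity measured with 30 µM c-di-GMP substrate, with or without inhibitors. For IC50, initial velocity used and residual activity fitted to log-dose vs response curve; points are mean and SD of three independent experiments. Single-point screens used 100 µM compound.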

[2] = Inhibition of Caulobacter crescentus PleD using 100 uM GTP substrate; set-up: species or system Caulobacter vibrioides
Summary of the method: (§2)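 DGC activity of PleD measured by circular dichroism with 100 µM GTP substrate; where compound CD spectra interfered, nucleotide content analysed by reverse-phase HPLC. Initial velocity used for IC50; residual activity versus inhibitor concentration fitted to log-dose vs response curve, mean and SD of three independent experiments.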

[3] = Inhibition of Pseudomonas aeruginosa RocR assessed as residual enzyme activity using 30 uM c-di-GMP substrate; summary of the method: as §1
Pseudomonas aeruginosa [4] = experiment: Inhibition of Pseudomonas aeruginosa WspR assessed as residual enzyme activity at 100 uM
Summary of the method: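 WspR DGC activity measured by circular dichroism under the same conditions as for PleD, with 100 µM compound; read-out as residual activity.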

Pseudomonas aeruginosa [5] = experiment: Inhibition of Pseudomonas aeruginosa YfiN containing HAMP-GGDEF domain assessed as residual enzyme activity up to 250 uM
Pseudomonas aeruginosa [6] = experiment: Inhibition of biofilm formation of Pseudomonas aeruginosa PAO1 at 7.81 to 500 uM incubated for 16 hrs by crystal violet staining method; format: functional, organism-based
Summary of the method: (§3)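 P. aeruginosa PAO1 or E. coli MG1655 grown 14 h at 37°C in M9 with 0.4% glucose (E. coli medium also with 2.5% LB). Cultures diluted in fresh medium, compound in DMSO or DMSO alone added, then incubated 16 h at 30°C. Planktonic A600 read; wells washed with PBS, air-dried, stained with 1% crystal violet, solubilised in ethanol, A595 read.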

Escherichia coli = experiment: Inhibition of biofilm formation of Escherichia coli MG1655 7.81 to 500 uM incubated for 16 hrs by crystal violet staining method; format: functional, organism-based; summary of the method: as §3
Pseudomonas aeruginosa [7] = experiment: Effect on cdrA expression in Pseudomonas aeruginosa PAO1 at 200 uM by real time RT-PCR method; format: functional, organism-based
Summary of the method: (§4)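 P. aeruginosa PAO1 grown at 37°C in M9 minimal medium with 0.4% glucose, plus DMSO or 200 µM compound in DMSO, to A600 2.0. Total RNA extracted, DNase-treated, reverse transcribed; qPCR with 5 ng cDNA per reaction and 300 nM primers, fluorescence read in the 60°C step. Normalized to 16S rRNA; relative fold change by 2∆∆Ct method.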

Pseudomonas aeruginosa [8] = experiment: Effect on pctC expression in Pseudomonas aeruginosa PAO1 at 200 uM by real time RT-PCR method; format: functional, organism-based; summary of the method: as §4
[9] = Inhibition of Caulobacter crescentus PleD; set-up: species or system Caulobacter vibrioides; summary of the method: as §2

| SMILES | Activity (Caulobacter vibrioides) | Activity (Pseudomonas aeruginosa [1]) | other results |
| --- | --- | --- | --- |
| Nc1nc2c(ncn2Cc2cn(C[C@H]3O[C@@H](n4cnc5c(=O)[nH]c(N)nc54)[C@H](O)[C@@H]3O)nn2)c(=O)[nH]1 | 89% | 77% |  |
| Nc1nc2c(ncn2CCCCn2cc(Cn3cnc4c(=O)[nH]c(N)nc43)nn2)c(=O)[nH]1 | 87% | 92% |  |
| Nc1ncnc2c1ncn2[C@@H]1O[C@H](COCc2cn(C[C@H]3O[C@@H](n4cnc5c(N)ncnc54)[C@H](O)[C@@H]3O)nn2)[C@@H](O)[C@H]1O | 105% | 113% |  |
| Nc1nc2c(ncn2[C@@H]2O[C@H](COCc3cn(C[C@H]4O[C@@H](n5cnc6c(=O)[nH]c(N)nc65)[C@H](O)[C@@H]4O)nn3)[C@@H](O)[C@H]2O)c(=O)[nH]1 | 63% | 88% |  |
| Nc1nc(Cl)c2ncn(CCn3cc(Cn4cnc5c(Cl)nc(N)nc54)nn3)c2n1 | 92% | 86% |  |
| Nc1nc2c(ncn2CCCn2cc(Cn3cnc4c(=O)[nH]c(N)nc43)nn2)c(=O)[nH]1 | 12.5% | 41% | IC50 [2]: 17.5 µM; IC50 [3]: 66.3 µM; Activity (Pseudomonas aeruginosa [4]): 20%; inhibition (Pseudomonas aeruginosa [5]): inactive; inhibition (Pseudomonas aeruginosa [6]): inactive; inhibition (Escherichia coli): inactive; Activity (Pseudomonas aeruginosa [7]): inactive; Activity (Pseudomonas aeruginosa [8]): inactive |
| CNc1nc(N)nc2c1ncn2CCCn1cc(Cn2cnc3c(NC)nc(N)nc32)nn1 | 96% | 70% |  |
| Nc1nc2c(ncn2[C@@H]2O[C@@H]3COP(=O)(O)O[C@H]4[C@@H](O)[C@H](n5cnc6c(=O)[nH]c(N)nc65)O[C@@H]4COP(=O)(O)O[C@H]3[C@H]2O)c(=O)[nH]1 |  |  | IC50 [9]: 5 µM |
| Nc1nc2c(ncn2[C@@H]2O[C@H](Cn3cc(COC[C@H]4O[C@@H](n5cnc6c(N)ncnc65)[C@H](O)[C@@H]4O)nn3)[C@@H](O)[C@H]2O)c(=O)[nH]1 | 97% | 79% |  |
| Nc1ncnc2c1ncn2CCCn1cc(Cn2cnc3c(N)ncnc32)nn1 | 106% | 64% |  |
| Nc1nc(Cl)c2ncn(CCCn3cc(Cn4cnc5c(Cl)nc(N)nc54)nn3)c2n1 | 32% | 96% | IC50 [2]: 25.5 µM; inhibition (Pseudomonas aeruginosa [6]): inactive; inhibition (Escherichia coli): inactive; Activity (Pseudomonas aeruginosa [7]): inactive; Activity (Pseudomonas aeruginosa [8]): inactive |
| Nc1nc(Cl)c2ncn(CCCCn3cc(Cn4cnc5c(Cl)nc(N)nc54)nn3)c2n1 | 98% | 128% |  |
| Nc1nc2c(ncn2CCCn2cc(COC[C@H]3O[C@@H](n4cnc5c(=O)[nH]c(N)nc54)[C@H](O)[C@@H]3O)nn2)c(=O)[nH]1 | 82% | 163% |  |
| Nc1nc2c(ncn2CCn2cc(Cn3cnc4c(=O)[nH]c(N)nc43)nn2)c(=O)[nH]1 | 104% | 77% |  |
| Nc1nc(NCc2ccccc2)c2ncn(CCCn3cc(Cn4cnc5c(NCc6ccccc6)nc(N)nc54)nn3)c2n1 | 109% | 75% |  |
| Clc1ncnc2c1ncn2CCCn1cc(Cn2cnc3c(Cl)ncnc32)nn1 | 97% | 93% |  |

Source: ChEMBL document CHEMBL3621194, “Synthesis of Triazole-Linked Analogues of c-di-GMP and Their Interactions with Diguanylate Cyclase” (J Med Chem, 2015)
